According to ChEMBL document CHEMBL3286322, “Synthesis and anti-cholinesterase activity of new 7-hydroxycoumarin derivatives” (Eur J Med Chem, 2014):
Activity calls are given as the source filed them. The rule behind the calls is not given here.

What was measured:
[1] = Antioxidant activity assessed as ferric ion reducing activity using fe3+-TPTZ measured per gram of protein by FRAP assay; type: functional
Outline: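 Reducing power measured against a FRAP reagent prepared by mixing acetate buffer (pH 3.6), 10 mM TPTZ in 40 mM HCl, and 20 mM ferric chloride hexahydrate. Test compounds act as reductants, converting the ferric tripyridyl triazine complex to the blue ferrous form, which is read colorimetrically. The method follows Benzie and Strain.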

Acetylcholinesterase [2] = target: T1, Acetylcholinesterase (Electrophorus electricus, UniProt O42275); test: Inhibition of electric eel AChE using acetylthiocholine iodide as substrate by spectrophotometer analysis
T1 sequence (O42275 whole entry): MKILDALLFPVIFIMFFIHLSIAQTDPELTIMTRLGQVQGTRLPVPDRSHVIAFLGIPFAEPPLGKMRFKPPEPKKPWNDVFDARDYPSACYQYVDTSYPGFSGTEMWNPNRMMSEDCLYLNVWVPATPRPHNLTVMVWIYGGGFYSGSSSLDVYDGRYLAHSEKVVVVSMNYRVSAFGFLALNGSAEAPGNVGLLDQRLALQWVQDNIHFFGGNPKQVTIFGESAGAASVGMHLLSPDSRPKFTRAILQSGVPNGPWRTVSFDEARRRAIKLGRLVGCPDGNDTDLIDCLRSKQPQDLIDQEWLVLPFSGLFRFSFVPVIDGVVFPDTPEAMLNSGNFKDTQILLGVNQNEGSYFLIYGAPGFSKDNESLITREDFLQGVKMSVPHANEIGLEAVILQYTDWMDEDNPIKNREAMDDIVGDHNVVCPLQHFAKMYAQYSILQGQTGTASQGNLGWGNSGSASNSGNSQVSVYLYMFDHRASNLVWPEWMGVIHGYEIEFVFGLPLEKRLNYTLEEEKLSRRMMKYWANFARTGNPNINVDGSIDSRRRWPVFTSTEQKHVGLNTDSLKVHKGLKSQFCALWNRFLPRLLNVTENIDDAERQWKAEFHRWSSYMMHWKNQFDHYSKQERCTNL

Cholinesterase = Cholinesterase (Equus caballus, UniProt P81908); test: Inhibition of equine serum BChE using butyrylthiocholine iodide as substrate by spectrophotometer analysis
Cholinesterase, sequence (P81908 whole entry): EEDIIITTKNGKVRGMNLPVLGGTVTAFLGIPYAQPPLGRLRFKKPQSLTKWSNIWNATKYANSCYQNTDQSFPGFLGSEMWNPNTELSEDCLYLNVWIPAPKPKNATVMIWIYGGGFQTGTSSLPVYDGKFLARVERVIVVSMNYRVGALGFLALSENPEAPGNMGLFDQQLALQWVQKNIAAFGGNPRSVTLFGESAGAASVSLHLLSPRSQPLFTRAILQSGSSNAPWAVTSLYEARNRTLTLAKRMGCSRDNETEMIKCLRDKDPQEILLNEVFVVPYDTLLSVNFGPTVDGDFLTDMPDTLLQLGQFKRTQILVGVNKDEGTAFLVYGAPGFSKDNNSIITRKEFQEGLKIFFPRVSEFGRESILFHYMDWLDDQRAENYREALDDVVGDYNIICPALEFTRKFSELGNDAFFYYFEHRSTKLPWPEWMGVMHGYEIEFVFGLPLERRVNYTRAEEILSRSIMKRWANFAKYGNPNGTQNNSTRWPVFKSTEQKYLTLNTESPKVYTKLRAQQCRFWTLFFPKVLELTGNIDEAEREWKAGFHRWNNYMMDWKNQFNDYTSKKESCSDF
Outline: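 Compound stocks were made in DMSO/ethanol (1:9) and diluted to final concentrations with 0.1 M potassium phosphate buffer, pH 8.0. IC50 values are mean ± SE of three independent experiments.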

[3] = Neuroprotective activity in rat PC12 cells assessed as inhibition H2O2-induced reduction of cell viability at 1 to 10 uM after 24 hrs by MTT assay; type: functional, cell-based; settings: PC-12
Outline: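 PC12 cells differentiated with NGF (50 ng/ml) in serum-free medium for 5 days, until neurite outgrowth was seen by microscopy. Cells were pre-incubated with compound at 1, 5 or 10 for 3 h, then exposed to H2O2 (300). Viability was expressed relative to the H2O2-only group. A reference compound was run at 5.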

[4] = Cytotoxicity against rat PC12 cells at 1 to 10 uM; type: cell-based; settings: pc-12, 10 µM
Acetylcholinesterase [5] = target: T1, Acetylcholinesterase; test: Inhibition of electric eel AChE using acetylthiocholine as substrate by Lineweavere-Burk plot
Outline: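 Compound stocks were made in DMSO/ethanol (1:9) and diluted in 0.1 M potassium phosphate buffer, pH 8.0. Initial AChE velocity was measured at inhibitor levels of 0, 0.64, 1.27 and 2.55 across varied acetylthiocholine concentrations. Inhibition type was read from a Lineweaver–Burk plot, and Ki was calculated from a secondary plot.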

[6] = Neuroprotective activity in rat PC12 cells assessed as inhibition H2O2-induced reduction of cell viability at 5 uM after 24 hrs by MTT assay; type: functional, cell-based; settings: PC-12
Outline: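 PC12 cells were differentiated in serum-free medium with NGF (50 ng/ml) for 5 days until neurite outgrowth appeared. Cells were preincubated with compound at 1, 5 or 10 for 3 h, then challenged with H2O2 (300). Viability is expressed relative to the H2O2-treated group.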

Compound | Activity [1] | IC50 (Acetylcholinesterase [2]) | IC50 (Cholinesterase) | Activity [3] | Activity [4] | Ki (Acetylcholinesterase [5]) | Activity [6]
O=C1O[C@H]([C@@H](O)CO)C(O)=C1O | 7.26 µmol |  |  |  |  |  | 
Cc1cc(=O)oc2cc(OCCCC(=O)N3CCN(c4ccccc4)CC3)ccc12 | 0.07 µmol | 20.8 µM | 68 µM |  |  |  | 
O=C(CCCOc1ccc2ccc(=O)oc2c1)N1CCN(c2ccc(Cl)c(Cl)c2)CC1 | 0.78 µmol | 26 µM | 80 µM |  |  |  | 
O=C(CCCOc1ccc2ccc(=O)oc2c1)N1CCN(c2ccccc2)CC1 | 1.13 µmol | 3.43 µM | 120 µM |  |  |  | 
Cc1cc(=O)oc2cc(OCCCC(=O)N3CCN(c4ccccc4O)CC3)ccc12 | 2.01 µmol | 6.2 µM | 184 µM |  |  |  | 
O=C(COc1ccc2ccc(=O)oc2c1)N1CCN(c2ccc(Cl)c(Cl)c2)CC1 | 2.01 µmol | 26.8 µM | 120 µM |  |  |  | 
O=C(CCCOc1ccc2ccc(=O)oc2c1)N1CCC(O)(c2ccc(Br)cc2)CC1 | 0.03 µmol | 73 µM | 180 µM |  |  |  | 
O=C(COc1ccc2ccc(=O)oc2c1)N1CCC(Cc2ccccc2)CC1 | 0.05 µmol | 9.8 µM | 46 µM |  |  |  | 
O=C(COc1ccc2ccc(=O)oc2c1)N1CCN(c2ccccc2F)CC1 | 0.07 µmol | 34.5 µM | 86 µM |  |  |  | 
Cc1cc(=O)oc2cc(OCCCC(=O)N3CCN(c4ccc(F)cc4)CC3)ccc12 | 0.08 µmol | 41.6 µM | 24 µM |  |  |  | 
O=C(CCCOc1ccc2ccc(=O)oc2c1)N1CCN(c2ccccc2O)CC1 | 2.82 µmol | 7 µM | 280 µM |  |  |  | 
O=C(COc1ccc2ccc(=O)oc2c1)N1CCN(c2ccccc2)CC1 | 1.94 µmol | 33 µM | 50 µM |  |  |  | 
O=C(COc1ccc2ccc(=O)oc2c1)NC1CCN(Cc2ccccc2)CC1 | 0.06 µmol | 1.6 µM | 42 µM | Active | Non-toxic | 1.32 µM | 
O=C(CCCOc1ccc2ccc(=O)oc2c1)N1CCN(c2ccccc2F)CC1 | 0.15 µmol | 6.9 µM | 15 µM |  |  |  | 
O=C(CCCOc1ccc2ccc(=O)oc2c1)N1CCN(c2ccc(F)cc2)CC1 | 1.37 µmol | 50 µM | 75 µM |  |  |  | 
O=c1c(O)c(-c2ccc(O)c(O)c2)oc2cc(O)cc(O)c12 | 10.8 µmol |  |  |  |  |  | Active
Cc1cc(=O)oc2cc(OCCCC(=O)N3CCN(c4ccc(Cl)c(Cl)c4)CC3)ccc12 | 0.05 µmol | 4.38 µM | 250 µM |  |  |  | 
COc1ccc(CCNC(=O)COc2ccc3ccc(=O)oc3c2)cc1OC | 5.43 µmol | 74 µM | 163 µM |  |  |  | 
Cc1cc(=O)oc2cc(OCCCC(=O)N3CCC(O)(c4ccc(Br)cc4)CC3)ccc12 | 0.06 µmol | 34.6 µM | 141 µM |  |  |  | 
Cc1cc(=O)oc2cc(OCCCC(=O)N3CCN(c4ccccc4F)CC3)ccc12 | 0.1 µmol | 16.4 µM | 29 µM |  |  |  | 
O=C(CCCOc1ccc2ccc(=O)oc2c1)N1CCC(Cc2ccccc2)CC1 | 1.61 µmol | 6.9 µM | 387 µM |  |  |  | 
